Assay results from ChEMBL document CHEMBL3352352, “Structure-Based Drug Design of Novel, Potent, and Selective Azabenzimidazoles (ABI) as ATR Inhibitors” (ACS Med Chem Lett, 2015).
Values after ≈ are worked out from the molar mass of the structure shown. Active and inactive are the calls of the source. The rule behind the calls is not given here.

Experiments:
[1] = target: Serine/threonine-protein kinase ATR (Homo sapiens, UniProt Q13535); assay: Inhibition of human ATR using ATP substrate measured after 3 hrs
Sequence of Serine/threonine-protein kinase ATR (Q13535 whole entry): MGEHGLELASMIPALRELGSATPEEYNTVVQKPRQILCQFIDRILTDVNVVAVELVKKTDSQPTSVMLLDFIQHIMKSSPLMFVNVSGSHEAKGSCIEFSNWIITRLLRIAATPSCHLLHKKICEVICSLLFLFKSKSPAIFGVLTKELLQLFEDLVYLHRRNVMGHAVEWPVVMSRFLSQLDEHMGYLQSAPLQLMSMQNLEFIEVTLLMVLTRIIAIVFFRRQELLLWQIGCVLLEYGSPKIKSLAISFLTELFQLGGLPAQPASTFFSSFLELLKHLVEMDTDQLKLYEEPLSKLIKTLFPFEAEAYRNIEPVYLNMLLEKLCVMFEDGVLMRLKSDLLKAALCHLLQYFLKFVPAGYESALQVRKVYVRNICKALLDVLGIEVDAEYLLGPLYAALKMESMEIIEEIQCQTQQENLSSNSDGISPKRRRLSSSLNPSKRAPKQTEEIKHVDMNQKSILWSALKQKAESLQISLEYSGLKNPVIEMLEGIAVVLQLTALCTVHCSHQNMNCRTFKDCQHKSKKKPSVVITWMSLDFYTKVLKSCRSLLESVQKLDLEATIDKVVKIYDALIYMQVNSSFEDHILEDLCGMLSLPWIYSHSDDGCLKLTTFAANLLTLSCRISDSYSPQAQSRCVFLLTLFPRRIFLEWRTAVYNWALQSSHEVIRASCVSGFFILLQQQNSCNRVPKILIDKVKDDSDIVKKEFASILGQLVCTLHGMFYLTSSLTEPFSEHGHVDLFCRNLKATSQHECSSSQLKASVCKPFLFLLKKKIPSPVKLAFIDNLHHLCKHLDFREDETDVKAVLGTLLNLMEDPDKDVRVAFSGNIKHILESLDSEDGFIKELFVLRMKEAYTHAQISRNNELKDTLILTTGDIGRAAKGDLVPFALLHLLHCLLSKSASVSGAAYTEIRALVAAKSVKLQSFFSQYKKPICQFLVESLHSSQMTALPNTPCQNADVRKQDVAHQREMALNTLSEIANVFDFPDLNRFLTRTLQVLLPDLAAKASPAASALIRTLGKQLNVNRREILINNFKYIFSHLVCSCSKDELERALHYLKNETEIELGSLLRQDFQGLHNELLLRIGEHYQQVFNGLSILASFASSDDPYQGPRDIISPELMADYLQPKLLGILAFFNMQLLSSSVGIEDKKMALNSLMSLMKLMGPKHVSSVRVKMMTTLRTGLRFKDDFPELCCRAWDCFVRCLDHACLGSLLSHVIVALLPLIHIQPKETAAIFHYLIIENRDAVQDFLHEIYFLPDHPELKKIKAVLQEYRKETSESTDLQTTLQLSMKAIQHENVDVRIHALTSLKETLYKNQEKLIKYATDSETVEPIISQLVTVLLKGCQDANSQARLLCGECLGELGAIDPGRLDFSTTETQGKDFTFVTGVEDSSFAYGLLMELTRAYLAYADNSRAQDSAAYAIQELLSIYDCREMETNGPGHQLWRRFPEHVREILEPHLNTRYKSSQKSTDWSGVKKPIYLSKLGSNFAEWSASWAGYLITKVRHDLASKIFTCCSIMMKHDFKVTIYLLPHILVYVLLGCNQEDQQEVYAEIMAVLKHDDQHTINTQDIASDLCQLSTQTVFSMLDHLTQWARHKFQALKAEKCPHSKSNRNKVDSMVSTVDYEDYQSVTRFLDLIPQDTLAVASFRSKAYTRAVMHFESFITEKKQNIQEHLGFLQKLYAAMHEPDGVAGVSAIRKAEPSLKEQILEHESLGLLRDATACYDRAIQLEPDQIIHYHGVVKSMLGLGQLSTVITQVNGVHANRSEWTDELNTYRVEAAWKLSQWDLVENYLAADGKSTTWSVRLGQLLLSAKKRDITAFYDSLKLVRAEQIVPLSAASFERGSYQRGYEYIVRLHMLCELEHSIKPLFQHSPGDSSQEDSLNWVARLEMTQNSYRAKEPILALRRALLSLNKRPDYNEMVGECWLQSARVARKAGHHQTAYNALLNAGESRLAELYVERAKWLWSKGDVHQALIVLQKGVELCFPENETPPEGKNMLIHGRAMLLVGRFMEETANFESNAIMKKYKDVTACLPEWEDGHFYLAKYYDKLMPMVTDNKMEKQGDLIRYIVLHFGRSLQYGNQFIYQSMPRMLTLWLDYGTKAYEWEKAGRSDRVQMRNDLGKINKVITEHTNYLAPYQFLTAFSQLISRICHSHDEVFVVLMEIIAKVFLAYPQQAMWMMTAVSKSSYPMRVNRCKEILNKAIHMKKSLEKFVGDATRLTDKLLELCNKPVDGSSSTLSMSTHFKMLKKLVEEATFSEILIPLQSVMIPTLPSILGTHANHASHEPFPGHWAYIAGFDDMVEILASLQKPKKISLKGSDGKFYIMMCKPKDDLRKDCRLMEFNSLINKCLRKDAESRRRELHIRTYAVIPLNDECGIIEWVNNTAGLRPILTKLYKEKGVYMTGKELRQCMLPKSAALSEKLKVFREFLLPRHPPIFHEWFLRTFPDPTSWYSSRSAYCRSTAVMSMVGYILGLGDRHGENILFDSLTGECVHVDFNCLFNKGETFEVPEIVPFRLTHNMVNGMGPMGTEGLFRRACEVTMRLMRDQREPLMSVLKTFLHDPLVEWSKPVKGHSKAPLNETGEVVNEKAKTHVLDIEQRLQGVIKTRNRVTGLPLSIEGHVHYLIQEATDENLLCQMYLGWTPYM

[2] = Solubility of the compound in PBS buffer at pH 7 by shake flask equilibrium solubility assay
[3] = Apparent permeability from basolateral to apical side in human Caco2 cells at 10 uM and pH 7.4; details: Caco-2, pH 7.4
[4] = Intrinsic clearance in rat liver microsomes; type: ADME; details: read-out: CLH
In short: (§1)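 Liver microsomes from mouse, rat or human; intrinsic clearance scaled to hepatic blood flow.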

[5] = Oral bioavailability in Sprague-Dawley rat at 5 mg/kg; type: ADME, organism-based; details: in vivo
[6] = target: T1, Phosphatidylinositol 4,5-bisphosphate 3-kinase catalytic subunit alpha isoform (Homo sapiens, UniProt P42336); assay: Inhibition of PI3Kalpha (unknown origin)
T1 sequence (P42336 whole entry, canonical isoform): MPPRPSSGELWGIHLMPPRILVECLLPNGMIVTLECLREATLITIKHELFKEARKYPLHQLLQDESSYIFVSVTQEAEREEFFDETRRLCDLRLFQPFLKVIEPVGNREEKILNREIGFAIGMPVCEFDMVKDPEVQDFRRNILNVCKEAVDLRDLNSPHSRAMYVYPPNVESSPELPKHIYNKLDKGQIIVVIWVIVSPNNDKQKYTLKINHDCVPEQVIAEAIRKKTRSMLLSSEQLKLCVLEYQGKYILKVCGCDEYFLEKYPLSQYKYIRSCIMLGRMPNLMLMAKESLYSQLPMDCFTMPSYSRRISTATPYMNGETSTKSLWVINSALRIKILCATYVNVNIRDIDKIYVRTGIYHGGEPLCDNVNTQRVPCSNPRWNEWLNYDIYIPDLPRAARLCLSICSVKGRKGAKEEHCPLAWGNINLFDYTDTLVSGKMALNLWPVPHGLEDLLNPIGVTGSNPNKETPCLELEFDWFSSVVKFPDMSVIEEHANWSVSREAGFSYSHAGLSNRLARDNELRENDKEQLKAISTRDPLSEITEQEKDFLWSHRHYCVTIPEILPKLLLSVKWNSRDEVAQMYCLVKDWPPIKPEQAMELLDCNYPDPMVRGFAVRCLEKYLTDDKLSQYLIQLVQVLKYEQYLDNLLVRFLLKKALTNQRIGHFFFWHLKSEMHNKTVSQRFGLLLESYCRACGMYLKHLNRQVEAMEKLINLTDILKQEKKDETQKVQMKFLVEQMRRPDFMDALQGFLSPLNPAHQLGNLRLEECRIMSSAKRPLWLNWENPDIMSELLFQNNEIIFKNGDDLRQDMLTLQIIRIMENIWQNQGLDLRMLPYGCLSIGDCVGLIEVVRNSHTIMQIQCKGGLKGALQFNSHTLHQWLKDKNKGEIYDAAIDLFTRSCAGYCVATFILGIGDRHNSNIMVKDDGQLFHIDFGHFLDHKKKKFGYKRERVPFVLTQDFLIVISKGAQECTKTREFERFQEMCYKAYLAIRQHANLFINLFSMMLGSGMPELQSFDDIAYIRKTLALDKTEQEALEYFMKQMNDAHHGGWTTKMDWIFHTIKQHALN

[7] = Apparent permeability from apical to basolateral side in human Caco2 cells at 10 uM and pH 7.4; details: Caco-2, pH 7.4
[8] = Intrinsic clearance in human liver microsomes; type: ADME; details: read-out: CLH; in short: as §1
[9] = target: T2, Serine/threonine-protein kinase Chk1 (Homo sapiens, UniProt O14757); assay: Inhibition of full-length Chk1 in HeLa S3 cells assessed as phosphorylation at Ser345 after 4 hrs; type: cell-based
T2 sequence (O14757 whole entry): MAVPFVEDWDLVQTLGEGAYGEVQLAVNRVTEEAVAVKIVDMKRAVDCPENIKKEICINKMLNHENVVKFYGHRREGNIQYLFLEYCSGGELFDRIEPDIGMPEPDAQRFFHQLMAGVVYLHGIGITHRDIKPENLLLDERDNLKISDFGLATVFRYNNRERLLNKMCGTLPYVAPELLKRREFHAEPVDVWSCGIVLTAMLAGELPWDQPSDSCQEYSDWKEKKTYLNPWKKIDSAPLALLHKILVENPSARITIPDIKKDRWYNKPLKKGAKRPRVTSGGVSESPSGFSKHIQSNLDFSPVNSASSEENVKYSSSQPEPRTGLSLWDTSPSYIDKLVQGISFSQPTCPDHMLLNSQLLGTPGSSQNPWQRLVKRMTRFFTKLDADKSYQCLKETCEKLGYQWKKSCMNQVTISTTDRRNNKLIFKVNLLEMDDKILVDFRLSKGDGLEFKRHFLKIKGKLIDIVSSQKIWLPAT
In short: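 HeLa S3 cells exposed to 1 µM gemcitabine together with test compound for 4 hr; read-out is Ser345-phosphorylated Chk1.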

[10] = Intrinsic clearance in mouse liver microsomes; type: ADME; details: read-out: CLH; in short: as §1
[11] = Clearance in Sprague-Dawley rat at 2.5 mg/kg, iv and 5 mg/kg, po; type: ADME, organism-based; details: in vivo
[12] = target: Phosphatidylinositol 4,5-bisphosphate 3-kinase catalytic subunit beta isoform (Homo sapiens) (UniProt P42338); assay: Inhibition of PI3Kbeta (unknown origin) at <8 uM
[13] = target: T3, DNA-dependent protein kinase catalytic subunit (Homo sapiens, UniProt P78527); assay: Inhibition of DNAPK (unknown origin) at 10 uM
Cytochrome P450 1A2 [14] = target: T4, Cytochrome P450 1A2 (Homo sapiens, UniProt P05177); assay: Time dependent inhibition of CYP1A2 in human liver microsomes; type: ADME; details: TDE = time-dependent effect
T4 sequence (P05177 whole entry): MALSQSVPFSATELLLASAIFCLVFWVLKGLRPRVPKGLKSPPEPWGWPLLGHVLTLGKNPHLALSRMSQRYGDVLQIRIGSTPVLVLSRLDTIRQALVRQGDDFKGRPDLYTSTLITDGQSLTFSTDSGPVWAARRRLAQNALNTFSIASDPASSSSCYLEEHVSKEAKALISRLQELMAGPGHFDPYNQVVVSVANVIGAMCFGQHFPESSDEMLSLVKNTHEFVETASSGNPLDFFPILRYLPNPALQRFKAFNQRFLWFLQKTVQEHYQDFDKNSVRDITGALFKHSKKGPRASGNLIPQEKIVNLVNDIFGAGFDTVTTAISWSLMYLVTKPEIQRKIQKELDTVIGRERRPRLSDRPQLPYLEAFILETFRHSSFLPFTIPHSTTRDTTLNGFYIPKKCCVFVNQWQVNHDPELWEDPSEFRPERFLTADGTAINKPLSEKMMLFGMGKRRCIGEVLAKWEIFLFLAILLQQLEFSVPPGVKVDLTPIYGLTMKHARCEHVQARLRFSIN

Cytochrome P450 2D6 [15] = target: T5, Cytochrome P450 2D6 (Homo sapiens, UniProt P10635); assay: Time dependent inhibition of CYP2D6 in human liver microsomes; type: ADME; details: TDE = time-dependent effect
T5 sequence (P10635 whole entry): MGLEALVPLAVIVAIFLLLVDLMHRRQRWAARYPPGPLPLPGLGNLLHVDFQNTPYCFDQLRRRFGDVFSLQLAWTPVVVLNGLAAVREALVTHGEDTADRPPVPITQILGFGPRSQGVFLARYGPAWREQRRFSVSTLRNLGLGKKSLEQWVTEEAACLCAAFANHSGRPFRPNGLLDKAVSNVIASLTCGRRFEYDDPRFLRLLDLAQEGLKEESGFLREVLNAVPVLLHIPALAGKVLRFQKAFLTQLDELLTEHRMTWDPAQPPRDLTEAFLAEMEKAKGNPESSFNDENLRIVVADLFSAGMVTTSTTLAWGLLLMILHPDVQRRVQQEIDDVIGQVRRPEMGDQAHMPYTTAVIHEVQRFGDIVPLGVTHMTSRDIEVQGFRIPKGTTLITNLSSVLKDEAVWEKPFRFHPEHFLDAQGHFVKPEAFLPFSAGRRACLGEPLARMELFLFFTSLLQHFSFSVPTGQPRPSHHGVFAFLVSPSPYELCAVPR

Cytochrome P450 3A4 = Cytochrome P450 3A4 (Homo sapiens, UniProt P08684); assay: Inhibition of CYP3A4 (unknown origin); type: ADME
Cytochrome P450 2C9 [16] = target: T6, Cytochrome P450 2C9 (Homo sapiens, UniProt P11712); assay: Inhibition of CYP2C9 (unknown origin); type: ADME
T6 sequence (P11712 whole entry): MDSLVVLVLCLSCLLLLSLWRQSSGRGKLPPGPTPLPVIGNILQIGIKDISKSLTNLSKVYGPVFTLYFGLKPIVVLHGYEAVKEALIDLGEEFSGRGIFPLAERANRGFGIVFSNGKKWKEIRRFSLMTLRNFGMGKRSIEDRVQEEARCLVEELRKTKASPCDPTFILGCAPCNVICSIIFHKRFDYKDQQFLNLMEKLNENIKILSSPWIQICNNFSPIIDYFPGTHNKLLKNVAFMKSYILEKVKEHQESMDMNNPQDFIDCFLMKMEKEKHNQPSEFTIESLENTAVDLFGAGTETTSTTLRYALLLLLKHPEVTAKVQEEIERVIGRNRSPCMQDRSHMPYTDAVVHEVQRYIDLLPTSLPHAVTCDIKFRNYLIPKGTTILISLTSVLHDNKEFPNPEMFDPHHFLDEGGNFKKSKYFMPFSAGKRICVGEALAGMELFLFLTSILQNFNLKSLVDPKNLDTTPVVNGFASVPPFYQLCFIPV

Cytochrome P450 2D6 [17] = target: T5, Cytochrome P450 2D6; assay: Inhibition of CYP2D6 (unknown origin); type: ADME
[18] = target: T7, Serine-protein kinase ATM (Homo sapiens, UniProt Q13315); assay: Inhibition of ATM (unknown origin) at 2 uM
Cytochrome P450 1A2 [19] = target: T4, Cytochrome P450 1A2; assay: Inhibition of CYP1A2 (unknown origin); type: ADME
Cytochrome P450 2C9 [20] = target: T6, Cytochrome P450 2C9; assay: Time dependent inhibition of CYP2C9 in human liver microsomes; type: ADME; details: TDE = time-dependent effect
[21] = target: Serine/threonine-protein kinase mTOR (Homo sapiens, UniProt P42345); assay: Inhibition of mTOR (unknown origin)
[22] = target: Phosphatidylinositol 4,5-bisphosphate 3-kinase catalytic subunit gamma isoform (Homo sapiens) (UniProt P48736); assay: Inhibition of PI3Kgamma (unknown origin) at <8 uM
[23] = target: T8, Phosphatidylinositol 4,5-bisphosphate 3-kinase catalytic subunit delta isoform (Homo sapiens) (UniProt O00329); assay: Inhibition of PI3Kdelta (unknown origin) at <8 uM
T8 sequence (whole entry): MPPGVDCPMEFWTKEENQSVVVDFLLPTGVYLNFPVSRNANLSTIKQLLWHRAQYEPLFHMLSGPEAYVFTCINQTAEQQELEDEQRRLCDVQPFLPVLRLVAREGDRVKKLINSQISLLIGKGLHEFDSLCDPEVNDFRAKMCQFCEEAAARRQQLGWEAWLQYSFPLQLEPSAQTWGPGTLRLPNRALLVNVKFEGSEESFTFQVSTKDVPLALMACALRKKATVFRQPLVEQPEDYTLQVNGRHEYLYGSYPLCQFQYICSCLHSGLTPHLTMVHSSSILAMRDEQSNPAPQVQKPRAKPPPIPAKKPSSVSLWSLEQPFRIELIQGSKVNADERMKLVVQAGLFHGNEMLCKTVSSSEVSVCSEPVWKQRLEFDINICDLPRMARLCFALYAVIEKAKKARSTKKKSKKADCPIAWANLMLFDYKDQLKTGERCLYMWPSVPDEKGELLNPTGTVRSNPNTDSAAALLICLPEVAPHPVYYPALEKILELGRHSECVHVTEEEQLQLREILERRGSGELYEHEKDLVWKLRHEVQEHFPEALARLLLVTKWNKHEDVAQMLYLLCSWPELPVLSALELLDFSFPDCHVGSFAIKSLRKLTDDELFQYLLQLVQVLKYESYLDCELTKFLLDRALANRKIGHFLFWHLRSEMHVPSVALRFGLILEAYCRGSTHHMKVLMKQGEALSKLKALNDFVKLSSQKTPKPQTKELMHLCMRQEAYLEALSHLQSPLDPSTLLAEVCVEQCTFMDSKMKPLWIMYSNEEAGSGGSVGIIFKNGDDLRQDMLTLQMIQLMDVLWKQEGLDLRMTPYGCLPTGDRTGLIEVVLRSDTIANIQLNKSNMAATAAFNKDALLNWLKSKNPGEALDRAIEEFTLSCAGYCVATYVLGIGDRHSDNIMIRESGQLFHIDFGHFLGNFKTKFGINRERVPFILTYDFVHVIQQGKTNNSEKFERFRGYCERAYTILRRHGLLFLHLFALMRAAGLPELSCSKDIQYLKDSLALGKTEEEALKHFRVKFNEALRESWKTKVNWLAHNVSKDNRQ

[24] = target: T1, Phosphatidylinositol 4,5-bisphosphate 3-kinase catalytic subunit alpha isoform; assay: Inhibition of PI3Kalpha (unknown origin) at <8 uM
[25] = Volume of distribution at steady state in Sprague-Dawley rat at 2.5 mg/kg, iv and 5 mg/kg, po; type: ADME, organism-based; details: in vivo, read-out: Vdss
[26] = Growth inhibition of human HT144 cells after 72 hrs by Cell Titer Glow assay; type: functional, cell-based; details: HT-144, 72 h
In short: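 Cell Titer Glo viability read-out after 72 hr continuous compound exposure.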

[27] = target: Voltage-gated inwardly rectifying potassium channel KCNH2 (Homo sapiens, UniProt Q12809); assay: Inhibition of human ERG channel by dofetilide binding assay
[28] = target: T7, Serine-protein kinase ATM; assay: Inhibition of ATM (unknown origin)
[29] = Half life in Sprague-Dawley rat at 2.5 mg/kg, iv and 2.5 mg/kg, po; details: in vivo
[30] = target: T3, DNA-dependent protein kinase catalytic subunit; assay: Inhibition of DNAPK (unknown origin)

SMILES	IC50 [1]	solubility thermodynamic [2]	Papp B→A at 10 µM [3]	bioavailability [5]	IC50 [6]	Papp A→B at 10 µM [7]	clearance [11]	also measured
CS(=O)(=O)Cn1cnc2c(N3CCOCC3)nc(-c3cccc4[nH]ccc34)cc21	5 nM	193 µM (≈ 79.4 µg/mL)	58 ×10⁻⁶ cm/s	96%	> 10 µM	14 ×10⁻⁶ cm/s	14 mL/min/kg	CLint scaled [4]: 30 mL/min/kg; CLint scaled [8]: 6 mL/min/kg; EC50 [9]: 3300 nM; CLint scaled [10]: 31 mL/min/kg
C[C@@H]1COCCN1c1nc(-c2cccc3[nH]ccc23)cc2c1ncn2CS(C)(=O)=O	1 nM							EC50 [9]: 570 nM
C[C@@H]1COCCN1c1nc(-c2cccc3[nH]ccc23)cc2nccn12	95 nM				> 10 µM			
C[C@@H]1COCCN1c1nc(-c2cncc3[nH]ccc23)cc2c1ncn2[C@@H](C)S(C)(=O)=O	0.2 nM	> 770 µM	37 ×10⁻⁶ cm/s			2 ×10⁻⁶ cm/s	114 mL/min/kg	inhibition [12]: inactive; inhibition [13]: inactive; inhibition (INH) (Cytochrome P450 1A2 [14]): tde; inhibition (INH) (Cytochrome P450 2D6 [15]): tde; IC50 (Cytochrome P450 3A4): > 40 µM; IC50 (Cytochrome P450 2C9 [16]): > 40 µM; IC50 (Cytochrome P450 2D6 [17]): > 40 µM; inhibition [18]: inactive; IC50 (Cytochrome P450 1A2 [19]): > 40 µM; inhibition (INH) (Cytochrome P450 2C9 [20]): tde; IC50 [9]: 80 nM; IC50 [21]: > 4.6 µM; inhibition [22]: inactive; inhibition [23]: inactive; inhibition [24]: inactive
C[C@@H]1COCCN1c1nc(-c2c(F)ncc3[nH]ccc23)cc2c1ncn2C	0.1 nM	> 2300 µM	38 ×10⁻⁶ cm/s	66%		38 ×10⁻⁶ cm/s	20 mL/min/kg	Vd [25]: 1.2 L/kg; IC50 [9]: 96 nM
CS(=O)(=O)Cn1cnc2c(N3C4CCC3COC4)nc(-c3cnc(N)nc3)cc21	190 nM							
O=C(NC1CC1)c1cn2c(N3CCOCC3)nc(-c3cccc4[nH]ccc34)cc2n1	39 nM							
C[C@@H]1COCCN1c1nc(-c2cnc(N)nc2)cc2c1ncn2CS(C)(=O)=O	6 nM							
C[C@@H]1COCCN1c1nc(-c2nncc3[nH]ccc23)cc2c1ncn2C	0.5 nM	> 2400 µM	38 ×10⁻⁶ cm/s	7.5%		3.6 ×10⁻⁶ cm/s	34 mL/min/kg	IC50 [26]: 350 nM; IC50 [27]: > 30 µM; IC50 (Cytochrome P450 3A4): > 24 µM; Vd [25]: 1.8 L/kg; IC50 (Cytochrome P450 2C9 [16]): > 24 µM; IC50 (Cytochrome P450 2D6 [17]): > 24 µM; IC50 [28]: 15 µM; IC50 (Cytochrome P450 1A2 [19]): > 24 µM; IC50 [21]: > 13 µM; half-life [29]: 120 min; IC50 [30]: > 25 µM
c1cc(-c2cc3nccn3c(N3CCOCC3)n2)c2cc[nH]c2c1	96 nM	56 µM (≈ 17.9 µg/mL)			> 10 µM			
c1cc(-c2cc3c(ncn3CC3CC3)c(N3CCOCC3)n2)c2cc[nH]c2c1	26 nM				> 10 µM			
CS(=O)(=O)Cn1cnc2c(N3C4CCC3COC4)nc(-c3cncc4[nH]ccc34)cc21	34 nM							
C[C@@H]1COCCN1c1nc(-c2cncc3[nH]ccc23)cc2c1ncn2C				18%			49 mL/min/kg	Vd [25]: 2.3 L/kg; IC50 [9]: 84 nM; IC50 [21]: 7.5 µM
